Calls of active or inactive are those of the source. No cut-off for these calls is given here.
Experiments:
[1] = Permeability of the compound at 100 uM after 6 hrs by PAMPA; type: ADME
[2] = system: UMSCC23; test: Antiproliferative activity against human UMSCC23 cells after 48 hrs by ATP-based Cell Titer-Glo assay; type: functional; conditions: for IC50: UMSCC23, 48 h
Method in brief: (§1)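 OCSCC cells cultured with increasing concentrations of purified compound (98% by UPLC-PDA). Read-out was ATP-based luminescent proliferation. Exposure is given as 48 h in the figure legend and 36 h in the text. IC50 values were taken from the dose-response curves. Error bars are SD.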

[3] = (§2) Antiproliferative activity against human HN12 cells after 48 hrs by ATP-based Cell Titer-Glo assay; type: functional; conditions: HN12, 48 h; method in brief: as §1
[4] = system: UMSCC23; test: Induction of apoptosis in human UMSCC23 cells assessed as increase in GADD45alpha mRNA expression at antiproliferative IC50 over 36 hrs by RT-qPCR analysis; type: functional, cell-based
Method in brief: (§3)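 OCSCC cultures treated at the IC50 from the ATP proliferation assay. cDNA libraries were made from the treated cells and analysed for apoptotic transcripts by Taqman RT-qPCR. Three independent experiments were run, each in triplicate, with error bars given as SEM.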

[5] = system: UMSCC23; test: Induction of apoptosis in human UMSCC23 cells assessed as increase in NOXA mRNA expression at antiproliferative IC50 over 36 hrs by RT-qPCR analysis; type: functional, cell-based; method in brief: as §3
[6] = system: UMSCC23; test: Induction of apoptosis in human UMSCC23 cells assessed as increase in DR5 mRNA expression at antiproliferative IC50 over 36 hrs by RT-qPCR analysis; type: functional, cell-based; method in brief: as §3
[7] = system: UMSCC23; test: Induction of apoptosis in human UMSCC23 cells assessed as increase in Bcl2 mRNA expression at antiproliferative IC50 over 36 hrs by RT-qPCR analysis; type: functional, cell-based; method in brief: as §3
[8] = system: HN12; test: Induction of apoptosis in human HN12 cells assessed as increase in GADD45alpha mRNA expression at antiproliferative IC50 over 36 hrs by RT-qPCR analysis; type: functional, cell-based; method in brief: as §3
[9] = system: HN12; test: Induction of apoptosis in human HN12 cells assessed as increase in NOXA mRNA expression at antiproliferative IC50 over 36 hrs by RT-qPCR analysis; type: functional, cell-based; method in brief: as §3
[10] = system: HN12; test: Induction of apoptosis in human HN12 cells assessed as increase in DR5 mRNA expression at antiproliferative IC50 over 36 hrs by RT-qPCR analysis; type: functional, cell-based; method in brief: as §3
[11] = system: HN12; test: Induction of apoptosis in human HN12 cells assessed as increase in Bcl2 mRNA expression at antiproliferative IC50 over 36 hrs by RT-qPCR analysis; type: functional, cell-based; method in brief: as §3
[12] = system: HN12; test: Induction of apoptosis in human HN12 cells assessed as genomic DNA laddering after 48 hrs by agarose gel electrophoresis method; type: functional, cell-based
Method in brief: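 HN12 cells treated for 48 h at the proliferation-assay IC50 and at a semilog dose above and below it. Genomic DNA was resolved electrophoretically and scored for laddering.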

[13] = system: HN12; test: as §2; type: functional; method in brief: as §1

Row | permeability [1] | SMILES | IC50 [2] | IC50 [3] | Activity [4] | Activity [5] | Activity [6] | Activity [7] | Activity [8] | Activity [9] | Activity [10] | Activity [11] | Activity [12] | Activity [2] | Activity [13]
1 | 35% | C=CC1=C[C@@H]2[C@@H]3O[C@](O)(CC[C@H](O)[C@@H](C)C[C@@H](O)C3=O)CC(=O)C3=NCC[C@@]32CC1 | 229 nM | 116 nM | Active | Active | Active | Active | Active | Active | Active | Active | Active |  | 
2 | 12% | C[C@]12C=CC(=O)C=C1CC[C@@H]1[C@@H]2C(=O)C[C@@]2(C)[C@H]1CC[C@]2(O)C(=O)CO [PREDNISONE] |  |  |  |  |  |  |  |  |  |  |  |  | 

Row | SMILES | permeability [1] | IC50 [2] | IC50 [3] | Activity [4] | Activity [5] | Activity [6] | Activity [7] | Activity [8] | Activity [9] | Activity [10] | Activity [11] | Activity [12] | Activity [2] | Activity [13]
3 | C=CC1=C[C@@H]2[C@@H]3O[C@]4(CC[C@H](O4)[C@@H](C)C[C@@H](O)C3=O)C[C@H](O)C3=NCC[C@@]32CC1 | 54% | 3.2 nM | 2.8 nM | Active | Active | Active | Active | Active | Active | Active | Active | Active | Dose-dependent effect | Dose-dependent effect
